Experimental findings from ChEMBL document CHEMBL4406880, “Design, synthesis, and bioactivity of dihydropyrimidine derivatives as kinesin spindle protein inhibitors” (Bioorg Med Chem, 2019) are described below.

What all share (format): functional
The test system of one assay is A549. Briefly: Growth inhibition of human A549/ATCC cells assessed as growth percentage at 10 uM incubated for 48 hrs by sulforhodamine B assay relative to control. Conditions: A549, 48 h, read-out: Activity. In outline: (§1)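 NCI-60 one-dose screen: cells in RPMI 1640 with 5% FBS and 2 mM L-glutamine, plated at 5,000–40,000 cells/well and preincubated 24 h at 37 °C, 5% CO2. Compound is added from a DMSO stock to a final 10 µM and incubated 48 h. Cells are TCA-fixed and stained with sulforhodamine B, read at 515 nm. Output is % growth versus untreated control, with a time-zero plate.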
(In general: The SRB assay estimates cell density from bound dye.)

A further assay has as its system K562. Briefly: Growth inhibition of human K562 cells assessed as growth percentage at 10 uM incubated for 48 hrs by sulforhodamine B assay relative to control. The note with it: K562, 48 h, read-out: Activity. In outline:
(§2)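 NCI-60 one-dose screen. Cells in RPMI 1640 with 5% FBS and 2 mM L-glutamine, seeded at 5,000–40,000 cells/well according to doubling time, and preincubated overnight at 37 °C, 5% CO2. A time-zero plate was TCA-fixed at drug addition. Compound from DMSO stock, final 10 µM, 48 h; DMSO vehicle controls. Fixation with TCA, 10% final (16% for suspension cells). SRB stain, Tris solubilization, A515. Result given as % growth versus untreated cells.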

The subject of a further assay is HL-60(TB). Briefly: Growth inhibition of human HL-60(TB) cells assessed as growth percentage at 10 uM incubated for 48 hrs by sulforhodamine B assay relative to control. The note with it: HL-60, 48 h, read-out: Activity. In a few lines:
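NCI-60 single-dose screen. Cells in RPMI 1640 with 5% FBS and 2 mM L-glutamine are plated at 5,000–40,000 cells/well and preincubated overnight at 37 °C, 5% CO2. Compound is added from a DMSO stock at 10 µM final for 48 h. Cells are TCA-fixed (suspension cells 16% final) and stained with SRB. Absorbance is read at 515 nm, and percentage growth is calculated against untreated controls with a time-zero plate.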

A further assay deals with COLO 205. The experiment in a line: Growth inhibition of human COLO205 cells assessed as growth percentage at 10 uM incubated for 48 hrs by sulforhodamine B assay relative to control. The note with it: COLO 205, 48 h, read-out: Activity. In a few lines: as §1
A further assay has as its system HCC 2998. The experiment in a line: Growth inhibition of human HCC2998 cells assessed as growth percentage at 10 uM incubated for 48 hrs by sulforhodamine B assay relative to control. The note with it: HCC 2998, 48 h, read-out: Activity. In outline: as §1
The subject of a further assay is HCT-116. The experiment in a line: Growth inhibition of human HCT116 cells assessed as growth percentage at 10 uM incubated for 48 hrs by sulforhodamine B assay relative to control. The note with it: HCT-116, 48 h, read-out: Activity. In outline: as §1
A further assay concerns HCT-15. The experiment in a line: Growth inhibition of human HCT15 cells assessed as growth percentage at 10 uM incubated for 48 hrs by sulforhodamine B assay relative to control. The note with it: HCT-15, 48 h, read-out: Activity. In a few lines:
as §1

A further assay relates to HT-29. The experiment in a line: Growth inhibition of human HT-29 cells assessed as growth percentage at 10 uM incubated for 48 hrs by sulforhodamine B assay relative to control. Conditions: HT-29, 48 h, read-out: Activity. In outline:
as §2

The test system of the next assay is KM12. The experiment in a line: Growth inhibition of human KM12 cells assessed as growth percentage at 10 uM incubated for 48 hrs by sulforhodamine B assay relative to control. The note with it: KM12, 48 h, read-out: Activity. In a few lines: as §2
A further assay relates to SW-620. The experiment in a line: Growth inhibition of human SW620 cells assessed as growth percentage at 10 uM incubated for 48 hrs by sulforhodamine B assay relative to control. The note with it: SW-620, 48 h, read-out: Activity. In outline: (§3)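 NCI-60 single-dose screen. Cells were grown in RPMI 1640 with 5% FBS and 2 mM L-glutamine and plated at 5,000–40,000 cells/well. After an overnight preincubation at 37 °C in 5% CO2, compound was added at a final 10 µM from a DMSO stock, with DMSO/PBS controls. After 48 h, cells were TCA-fixed and stained with 0.4% SRB, and absorbance was read at 515 nm. Growth is given as a percentage of untreated control.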

For another assay, the system named is SF-295. The experiment in a line: Growth inhibition of human SF295 cells assessed as growth percentage at 10 uM incubated for 48 hrs by sulforhodamine B assay relative to control. Conditions: SF-295, 48 h, read-out: Activity. In a few lines: as §3
A further assay concerns U-251. Briefly: Growth inhibition of human U251 cells assessed as growth percentage at 10 uM incubated for 48 hrs by sulforhodamine B assay relative to control. The note with it: U-251, 48 h, read-out: Activity. In outline: as §3
For another assay, the system named is LOX IMVI. The experiment in a line: Growth inhibition of human LOXIMVI cells assessed as growth percentage at 10 uM incubated for 48 hrs by sulforhodamine B assay relative to control. Conditions: read-out: Activity. In a few lines:
as §2

A further assay deals with SK-MEL-28. Briefly: Growth inhibition of human SK-MEL-28 cells assessed as growth percentage at 10 uM incubated for 48 hrs by sulforhodamine B assay relative to control. The note with it: SK-MEL-28, 48 h, read-out: Activity. In outline:
as §3

The subject of a further assay is SK-MEL-5. The experiment in a line: Growth inhibition of human SK-MEL-5 cells assessed as growth percentage at 10 uM incubated for 48 hrs by sulforhodamine B assay relative to control. The note with it: SK-MEL-5, 48 h, read-out: Activity. In outline: as §3
The subject of another assay is UACC-257. Briefly: Growth inhibition of human UACC257 cells assessed as growth percentage at 10 uM incubated for 48 hrs by sulforhodamine B assay relative to control. Conditions: UACC-257, 48 h, read-out: Activity. In a few lines:
as §3

The test system of a further assay is UACC-62. Briefly: Growth inhibition of human UACC62 cells assessed as growth percentage at 10 uM incubated for 48 hrs by sulforhodamine B assay relative to control. The note with it: UACC-62, 48 h, read-out: Activity. In outline: as §3
The subject of the next assay is OVCAR-3. The experiment in a line: Growth inhibition of human OVCAR3 cells assessed as growth percentage at 10 uM incubated for 48 hrs by sulforhodamine B assay relative to control. Conditions: OVCAR-3, 48 h, read-out: Activity. In outline: as §2
The next assay deals with OVCAR-8. The experiment in a line: Growth inhibition of human OVCAR8 cells assessed as growth percentage at 10 uM incubated for 48 hrs by sulforhodamine B assay relative to control. Conditions: OVCAR-8, 48 h, read-out: Activity. In outline:
as §3

A further assay concerns NCI/ADR-RES. The experiment in a line: Growth inhibition of human NCI/ADR-RES cells assessed as growth percentage at 10 uM incubated for 48 hrs by sulforhodamine B assay relative to control. The note with it: read-out: Activity. In a few lines:
as §2

The next assay deals with RXF 393. Briefly: Growth inhibition of human RXF393 cells assessed as growth percentage at 10 uM incubated for 48 hrs by sulforhodamine B assay relative to control. Conditions: RXF 393, 48 h, read-out: Activity. In outline:
as §3

In another assay the test system is SN12C. Briefly: Growth inhibition of human SN12C cells assessed as growth percentage at 10 uM incubated for 48 hrs by sulforhodamine B assay relative to control. The note with it: read-out: Activity. In a few lines:
as §3

Another assay concerns DU-145. The experiment in a line: Growth inhibition of human DU145 cells assessed as growth percentage at 10 uM incubated for 48 hrs by sulforhodamine B assay relative to control. Conditions: DU-145, 48 h, read-out: Activity. In outline:
as §1

The subject of the next assay is MDA-MB-231. Briefly: Growth inhibition of human MDA-MB-231 cells assessed as growth percentage at 10 uM incubated for 48 hrs by sulforhodamine B assay relative to control. Conditions: MDA-MB-231, 48 h, read-out: Activity. In a few lines: as §2

For the compound `CC1=C(C(=O)c2ccccc2)C(c2ccc3c(c2)OCO3)NC(=O)N1` (racemic), the growth at 10 µM came to 101% in the assay with A549; 92.7% with K562; 105% with HL-60(TB); 114% in the assay on COLO 205; 111% with HCC 2998; 98.9% with HCT-116. Also, the growth at 10 µM amounted to 99.8% in the assay with HCT-15; 105% in the assay on HT-29; 99.9% in the assay with KM12; 98.5% in the assay with SW-620; 101% in the assay on SF-295; 96.5% in the assay on U-251. For the same compound, the growth at 10 µM with LOX IMVI stood at 97.3%; in the assay on SK-MEL-28 it was 117%; in the assay with SK-MEL-5, 98.8%; in the assay with UACC-257 it was 98%; in the assay with UACC-62, 94.3%; in the assay with OVCAR-3, 106%. Also, the growth at 10 µM worked out at 99.3% in the assay on OVCAR-8; 103% with NCI/ADR-RES; 109% in the assay on RXF 393; 97% with SN12C; 105% in the assay with DU-145; 102% with MDA-MB-231.

With `CC1=C(C(=O)OCc2ccccc2)C(c2ccc3c(c2)OCO3)NC(=S)N1` (racemic), the growth at 10 µM turned out to be 93.7% in the assay on A549; 75.2% in the assay on K562; 56.1% in the assay with HL-60(TB); 117% in the assay with COLO 205; 120% with HCC 2998; 93.1% with HCT-116. For the same compound, the growth at 10 µM with HCT-15 was 96.5%; in the assay on HT-29 it was 105%; with KM12 it was 91.9%; in the assay with SW-620 it was 94.2%; in the assay on SF-295 it was 102%; in the assay on U-251, 95.8%. Further, the growth at 10 µM in the assay with LOX IMVI amounted to 98.5%; in the assay with SK-MEL-28, 106%; in the assay on SK-MEL-5 it was 88.9%; in the assay with UACC-257, 96.7%; in the assay on UACC-62 it was 91.2%; in the assay on OVCAR-3, 98.4%. For the same compound, the growth at 10 µM in the assay with OVCAR-8 was found to be 97.5%; with NCI/ADR-RES, 105%; with RXF 393, 94.4%; in the assay with SN12C, 96.8%; in the assay with DU-145, 101%; in the assay with MDA-MB-231, 105%.

For the compound `COCCOC(=O)C1=C(C)NC(=S)NC1c1ccc2c(c1)OCO2` (racemic), the growth at 10 µM was 101% with A549; 91.8% in the assay on K562; 92.1% in the assay on HL-60(TB); 117% in the assay with COLO 205; 110% in the assay on HCC 2998; 103% with HCT-116. In addition, the growth at 10 µM in the assay on HCT-15 is 102%; with HT-29 it was 96.7%; with KM12, 100%; in the assay on SW-620, 106%; in the assay with SF-295 it was 105%; in the assay on U-251, 104%. Further, the growth at 10 µM in the assay with LOX IMVI stood at 101%; with SK-MEL-28 it was 114%; in the assay on SK-MEL-5 it was 97.6%; in the assay on UACC-257, 90.2%; in the assay with UACC-62 it was 102%; in the assay on OVCAR-3, 111%. For the same compound, the growth at 10 µM came out at 102% with OVCAR-8; 103% in the assay on NCI/ADR-RES; 101% with RXF 393; 104% in the assay with SN12C; 108% with DU-145; 105% in the assay with MDA-MB-231.
